Reference: ChEMBL document CHEMBL1150392, “Synthesis and activity on rat aorta rings and rat pancreatic beta-cells of ring-opened analogues of benzopyran-type potassium channel activators” (Bioorg Med Chem, 2008)

Key:
[1] = species: Rattus norvegicus; test: Activation of ATP-sensitive potassium channel in Wistar rat pancreatic beta islets assessed as glucose-induced residual insulin secretion at 10 uM relative to control
[2] = species: Rattus norvegicus; test: Activation of ATP-sensitive potassium channel in potassium-depolarized Wistar rat aortic rings assessed as myorelaxant activity against KCl-induced contraction; type: tissue-based; conditions: Aorta
Procedure, shortened: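 Aorta rings were taken from fed Wistar rats (180–220 g) and contracted with KCl 30 mM. Dose–response curves were run against the plateau phase.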

[3] = species: Rattus norvegicus; test: Activation of ATP-sensitive potassium channel in Wistar rat pancreatic beta islets assessed as glucose-induced residual insulin secretion at 50 uM relative to control
[4] = test system: Aorta; test: Ratio of IC50 for inhibition of glucose-induced insulin secretion in Wistar rat pancreatic beta islets to ED50 for myorelaxant activity in Wistar rat aortic rings; type: functional
[5] = Activation of ATP-sensitive potassium channel in Wistar rat pancreatic beta islets assessed as inhibition of glucose-induced insulin secretion

| SMILES | Activity [1] | ED50 [2] | Activity [3] | Ratio [4] | IC50 [5] |
| --- | --- | --- | --- | --- | --- |
| CC(N/C(=N\C#N)Nc1ccncc1)C(C)(C)C (configuration not stated) | 96% | 0.35 µM |  |  |  |
| COc1ccccc1CNC(=O)NS(=O)(=O)c1ccc(Cl)cc1 |  | > 30 µM | 113% |  |  |
| COc1ccccc1CNC(=O)c1ccc([N+](=O)[O-])cc1 |  | > 30 µM | 86.6% |  |  |
| COc1ccccc1CNC(=O)c1cccs1 |  | > 30 µM | 83.3% |  |  |
| CC1(C)Oc2ccc(C#N)cc2C(N2CCCC2=O)C1O (configuration not stated) [CROMAKALIM] | 94.7% | 0.13 µM | 77.2% | >769 |  |
| CC1=Nc2ccc(Cl)cc2S(=O)(=O)N1 [DIAZOXIDE] | 71.7% | 23.8 µM | 27.9% | 1 | 19.7 µM |
